Experimental data from ChEMBL document CHEMBL5058577, “EUbOPEN Chemogenomics Library 2 (Multiplex)” (2022).

Test system: U2OS
Experiment: Multiplex assay against U2OS
Format: toxicity, cell-based
Details: human
How it was run: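 Compound was added to live cells that had been stained at seeding with Hoechst33342, BioTracker Green Microtubule Cytoskeleton Dye, MitoTracker Red and Annexin V Alexa Fluor 680, and imaging followed on a CQ1 microscope at 37°C and 5% CO2. CellPathfinder machine-learning gating divided cells into Hoechst high-intensity objects or normal cells, normal cells into healthy, pyknosed or fragmented nuclei, and pyknosed cells into mitotic or apoptotic. Tubulin, mitochondrial-mass and membrane-permeability phenotypes are per cents of healthy-nucleus cells.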

[1] = 12 h, 1 µM, compound concentration 1 uM, replicate 1
[2] = 12 h, 1 µM, compound concentration 1 uM, replicate 2
[3] = 12 h, 10 µM, compound concentration 10 uM, replicate 1
[4] = 12 h, 10 µM, compound concentration 10 uM, replicate 2
[5] = 24 h, 1 µM, compound concentration 1 uM, replicate 1
[6] = 24 h, 1 µM, compound concentration 1 uM, replicate 2
[7] = 24 h, 10 µM, compound concentration 10 uM, replicate 1
[8] = 24 h, 10 µM, compound concentration 10 uM, replicate 2
[9] = 48 h, 1 µM, compound concentration 1 uM, replicate 1
[10] = 48 h, 1 µM, compound concentration 1 uM, replicate 2
[11] = 48 h, 10 µM, compound concentration 10 uM, replicate 1
[12] = 48 h, 10 µM, compound concentration 10 uM, replicate 2

COc1c(C)cc(NC(=O)c2nn(Cc3ccc(F)cc3)c3c2CN(C(=O)c2ccc[nH]2)C[C@]3(C)C(N)=O)cc1C
Population Apoptotic (%) [1]: 65%
Population Fragmented Nuclei (%) [1]: 22%
Population Healthy Nuclei (%) [1]: 65%
Population Hoechst High Intensity Objects (%) [1]: 2%
Population Membrane Permeable-Phenotype (%) [1]: 8%
Population Mitochondria Different-Phenotype (%) [1]: 3%
Population Mitotic Cells (%) [1]: 34%
Population Normal (%) [1]: 97%
Population Pyknosed Nuclei (%) [1]: 12%
Population Tubulin-Different-Phenotype (%) [1]: 5%
Total Cell Count [1]: 247
Population Apoptotic (%) [2]: 83%
Population Fragmented Nuclei (%) [2]: 21%
Population Healthy Nuclei (%) [2]: 72%
Population Mitochondria Different-Phenotype (%) [2]: 12%
Population Mitotic Cells (%) [2]: 16%
Population Pyknosed Nuclei (%) [2]: 6%
Population Tubulin-Different-Phenotype (%) [2]: 9%
Total Cell Count [2]: 102
Population Apoptotic (%) [3]: 33%
Population Fragmented Nuclei (%) [3]: 26%
Population Healthy Nuclei (%) [3]: 43%
Population Hoechst High Intensity Objects (%) [3]: 9%
Population Membrane Permeable-Phenotype (%) [3]: 77%
Population Mitochondria Different-Phenotype (%) [3]: 90%
Population Mitotic Cells (%) [3]: 66%
Population Normal (%) [3]: 90%
Population Pyknosed Nuclei (%) [3]: 29%
Population Tubulin-Different-Phenotype (%) [3]: 95%
Total Cell Count [3]: 223
Population Apoptotic (%) [4]: 60%
Population Fragmented Nuclei (%) [4]: 11%
Population Healthy Nuclei (%) [4]: 66%
Population Hoechst High Intensity Objects (%) [4]: 8%
Population Membrane Permeable-Phenotype (%) [4]: 54%
Population Mitochondria Different-Phenotype (%) [4]: 97%
Population Mitotic Cells (%) [4]: 39%
Population Normal (%) [4]: 91%
Population Pyknosed Nuclei (%) [4]: 21%
Population Tubulin-Different-Phenotype (%) [4]: 100%
Total Cell Count [4]: 119
Population Apoptotic (%) [5]: 67%
Population Fragmented Nuclei (%) [5]: 16%
Population Healthy Nuclei (%) [5]: 71%
Population Hoechst High Intensity Objects (%) [5]: 5%
Population Membrane Permeable-Phenotype (%) [5]: 8%
Population Mitochondria Different-Phenotype (%) [5]: 6%
Population Mitotic Cells (%) [5]: 32%
Population Normal (%) [5]: 94%
Population Pyknosed Nuclei (%) [5]: 12%
Population Tubulin-Different-Phenotype (%) [5]: 7%
Total Cell Count [5]: 265
Population Apoptotic (%) [6]: 61%
Population Fragmented Nuclei (%) [6]: 17%
Population Healthy Nuclei (%) [6]: 70%
Population Hoechst High Intensity Objects (%) [6]: 0%
Population Membrane Permeable-Phenotype (%) [6]: 7%
Population Mitochondria Different-Phenotype (%) [6]: 2%
Population Mitotic Cells (%) [6]: 38%
Population Normal (%) [6]: 99%
Population Pyknosed Nuclei (%) [6]: 11%
Population Tubulin-Different-Phenotype (%) [6]: 6%
Total Cell Count [6]: 111
Population Apoptotic (%) [7]: 66%
Population Fragmented Nuclei (%) [7]: 26%
Population Healthy Nuclei (%) [7]: 41%
Population Hoechst High Intensity Objects (%) [7]: 12%
Population Membrane Permeable-Phenotype (%) [7]: 46%
Population Mitochondria Different-Phenotype (%) [7]: 92%
Population Mitotic Cells (%) [7]: 33%
Population Normal (%) [7]: 87%
Population Pyknosed Nuclei (%) [7]: 31%
Population Tubulin-Different-Phenotype (%) [7]: 94%
Total Cell Count [7]: 216
Population Apoptotic (%) [8]: 65%
Population Fragmented Nuclei (%) [8]: 13%
Population Healthy Nuclei (%) [8]: 53%
Population Hoechst High Intensity Objects (%) [8]: 7%
Population Membrane Permeable-Phenotype (%) [8]: 49%
Population Mitochondria Different-Phenotype (%) [8]: 91%
Population Mitotic Cells (%) [8]: 34%
Population Normal (%) [8]: 92%
Population Pyknosed Nuclei (%) [8]: 33%
Population Tubulin-Different-Phenotype (%) [8]: 91%
Total Cell Count [8]: 123
Population Apoptotic (%) [9]: 79%
Population Fragmented Nuclei (%) [9]: 18%
Population Healthy Nuclei (%) [9]: 68%
Population Hoechst High Intensity Objects (%) [9]: 2%
Population Membrane Permeable-Phenotype (%) [9]: 4%
Population Mitochondria Different-Phenotype (%) [9]: 3%
Population Mitotic Cells (%) [9]: 20%
Population Normal (%) [9]: 97%
Population Pyknosed Nuclei (%) [9]: 13%
Population Tubulin-Different-Phenotype (%) [9]: 2%
Total Cell Count [9]: 365
Population Apoptotic (%) [10]: 84%
Population Fragmented Nuclei (%) [10]: 15%
Population Healthy Nuclei (%) [10]: 70%
Population Hoechst High Intensity Objects (%) [10]: 5%
Population Membrane Permeable-Phenotype (%) [10]: 9%
Population Mitochondria Different-Phenotype (%) [10]: 4%
Population Mitotic Cells (%) [10]: 15%
Population Normal (%) [10]: 94%
Population Tubulin-Different-Phenotype (%) [10]: 5%
Total Cell Count [10]: 152
Population Apoptotic (%) [11]: 84%
Population Fragmented Nuclei (%) [11]: 31%
Population Healthy Nuclei (%) [11]: 24%
Population Hoechst High Intensity Objects (%) [11]: 17%
Population Membrane Permeable-Phenotype (%) [11]: 69%
Population Mitochondria Different-Phenotype (%) [11]: 85%
Population Mitotic Cells (%) [11]: 15%
Population Normal (%) [11]: 82%
Population Pyknosed Nuclei (%) [11]: 44%
Population Tubulin-Different-Phenotype (%) [11]: 90%
Total Cell Count [11]: 212
Population Apoptotic (%) [12]: 87%
Population Fragmented Nuclei (%) [12]: 22%
Population Healthy Nuclei (%) [12]: 47%
Population Hoechst High Intensity Objects (%) [12]: 9%
Population Membrane Permeable-Phenotype (%) [12]: 50%
Population Mitochondria Different-Phenotype (%) [12]: 81%
Population Mitotic Cells (%) [12]: 12%
Population Normal (%) [12]: 90%
Population Pyknosed Nuclei (%) [12]: 29%
Population Tubulin-Different-Phenotype (%) [12]: 80%
Total Cell Count [12]: 150
